Assay outcomes: PubChem, Broad Institute
RAD52 inh = RAD52 (human) annealing inhibition; P43351; recombinant RAD52 DNA annealing, FRET fluorescence; inhibition, % at 18.7 µM; 0.46% of 360,000 active;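 active = every replicate showing at least 50% inhibition; inconclusive = mean inhibition at least 50% but not in every replicate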
Target sequence (P43351 whole entry, looked up): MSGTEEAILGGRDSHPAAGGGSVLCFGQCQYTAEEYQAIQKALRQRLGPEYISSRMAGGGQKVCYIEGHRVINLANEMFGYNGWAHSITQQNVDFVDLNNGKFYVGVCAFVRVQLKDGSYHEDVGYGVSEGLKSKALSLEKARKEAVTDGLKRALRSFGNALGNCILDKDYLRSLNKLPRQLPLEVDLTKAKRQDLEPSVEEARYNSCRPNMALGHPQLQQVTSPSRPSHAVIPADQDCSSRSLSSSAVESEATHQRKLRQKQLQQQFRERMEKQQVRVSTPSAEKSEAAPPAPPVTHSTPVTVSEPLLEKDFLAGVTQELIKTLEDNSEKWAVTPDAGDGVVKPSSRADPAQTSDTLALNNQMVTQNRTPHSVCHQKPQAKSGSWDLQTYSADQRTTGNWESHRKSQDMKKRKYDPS
rRNA inh HTS = selective bacterial rRNA inhibition in E. coli. E. coli WT GFP vs humanized-ribosome RFP mutants, fluorescence, 24 h; active compounds read low; DMSO median 0, no signal -100. GFP signal change (wild-type ribosome), % (concentration not given with the values). 1.6% of 350,000 active;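 active = significant combined selectivity score with lowered wild-type GFP, culture density cut under 30%, mutant RFP and density less affected; inactive = any of these conditions unmet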
Cneo AK release = causes C. neoformans cell lysis; adenylate kinase release luminescence, 4 h; normalised: neutral wells 0, clomiphene wells 100; lysis activity, % at 15 µM; 0.2% of 360,000 active; AID 651654;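 active = mean lysis activity across replicates of at least 80%, whatever share of replicates individually reach that level; inactive = mean lysis activity below 80%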
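Material – log-phase Cryptococcus neoformans yeast cells · Input – 5 × 10^6 yeast cells/mL · Medium – fresh YPD growth medium · Doses – single compound concentration per well · Timing – static 4 h at 37 °C with compound, 1 h detection · Detection – adenylate kinase release luminescence · Read-out – signal increase indicating cell lysis · Control set – Clomiphene as positive lysis control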
RAD54 branch = RAD54 (human) branch migration inhibition; RAD54 Holliday junction branch migration, FAM/BHQ fluorescence; inhibition, % at 10.4 µM; 0.14% of 360,000 active; AID 602329; Q92698;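 active = mean normalized replicate activity at least 40 and at least half of replicates scoring 40 or more; inconclusive = only one of the two criteria met; inactive = mean below 40 and under half of replicates reaching 40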;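 also: inhibitors cause a drop in the FAM fluorescence signal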
PglD DTNB = inhibitors of Campylobacter jejuni PglD acetyltransferase; purified PglD enzyme, DTNB colorimetric CoA detection; inhibition, % at 12.5 µM; AID 602405; 0.098% of 360,000 active; in the data active = inhibition above about 16%, passing the limit was not always enough; inconclusive = no clear call, values can overlap the other calls
AID977621 = growth inhibition of wild-type GFP E. coli, dose response, H69 mutant RFP, cherry-pick; 1,900 tested, under 10 active; activity change, negative = inhibition at 50 µM; E. coli wild-type GFP strain growth, fluorescence, 24 h; AID 977621; shares compounds with rRNA inh HTS;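 active = Wild-type ribosome reporter drop at least double the humanized mutant ribosome reporter drop, growth loss under a set limit; inconclusive = no clear call, values can overlap the other calls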;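 also: wild-type GFP and H69 mutant RFP strains grown together 50/50 in each well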
AID977628 = E. coli growth inhibition, wild-type GFP versus h24 humanized RFP strain, dose response, h24 mutant RFP vs wild-type GFP, cherry-pick | shares compounds with rRNA inh HTS | E. coli WT GFP strain growth, fluorescence, 24 h | activity change, negative = inhibition at 50 µM | 1,900 tested, under 10 active | AID 977628;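 active = compound lowering the normal-ribosome reporter at least twice as much as the humanized-ribosome reporter, growth loss under a set limit; inconclusive = no clear call, values can overlap the other calls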;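 also: wild-type GFP and h24 humanized RFP strains co-cultured 1 to 1 per well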
Numbers stand for hits; - = inactive; ? = inconclusive; . = no result given. This is a sample that favours compounds with a hit; in the whole collection about 1.9% have one here.

SMILES | RAD52 inh | rRNA inh HTS | Cneo AK release | RAD54 branch | PglD DTNB | AID977621 | AID977628
CCOC(=O)C1CCCCN1Cc1ccc(F)cc1 (stereo not given) | - | - | - | - | - | . | .
Cc1ccc(-n2nnnc2SCC(=O)NC2CCCc3ccccc32)cc1 (stereo not given) | - | -30 | - | - | - | - | .
COc1cccc(S(=O)(=O)N[C@H]2C=C[C@@H](CC(=O)NC3CCC3)O[C@@H]2CO)c1 | - | - | - | - | - | . | .
COc1cc(NC(=O)COC(=O)CC(C)(C)C)c(C)cc1[N+](=O)[O-] | - | -22 | . | . | . | ? | .
Cc1cccc(C)c1-n1nnnc1C1(C)CCC(=O)N1Cc1cccs1 (stereo not given) | - | -21 | . | . | . | - | .
Cc1noc(C)c1NC(=O)N(C)C[C@@H]1OCCCC[C@H](C)Oc2ccc(NC(=O)Nc3ccccc3)cc2C(=O)N([C@@H](C)CO)C[C@H]1C | . | - | . | . | . | . | .
Cc1cccc(C(=O)NCC(=O)N2CC=C(c3ccccc3)CC2)c1 | - | -30 | - | - | - | - | ?
CCN(CC)CCOC(=O)c1ccc(N/C=C(/C#N)c2nc(-c3cccc(OC)c3)cs2)cc1 | - | . | - | - | - | . | .
Cn1cnc(CCNC(=O)C[C@@H]2CC[C@H]3[C@@H](COC[C@@H](O)CN3C(=O)C3CC3)O2)c1 | - | - | - | - | - | . | .
COc1ccc(-c2nc(NC(C)=O)sc2-c2ccccc2)cc1 | - | -18 | . | . | . | - | .
Nc1c(Cl)cc(C2=NCCn3nc4ccccc4c32)cc1Cl | - | -20 | - | - | - | - | .
C[C@H](CO)N1C[C@H](C)[C@H](CN(C)C(=O)NC2CCCC2)OCc2cn(nn2)CCCC1=O | - | - | - | - | - | . | .
CCC(=O)Nc1ccc2c(c1)C(=O)N(C)C[C@@H](OC)[C@@H](C)CN(C(=O)CN1CCOCC1)[C@@H](C)CO2 | . | - | . | . | . | . | .
O=C(Nc1c(S(=O)(=O)c2ccc(Cl)cc2)csc1Br)c1ccccc1Cl | - | -26 | - | - | - | - | ?
CN(C)CCCNC(=O)C[C@@H]1CC[C@@H]2[C@@H](COc3ccc(NC(=O)c4ccc5c(c4)OCO5)cc3C(=O)N2C)O1 | - | - | - | - | - | . | .
COC(=O)c1c(NC(=O)CCC(=O)O)sc2c1CCCCC2 | - | - | . | . | . | . | .
O=C(CC1SC(=O)N(Cc2ccccc2Cl)C1=O)Nc1nccs1 (stereo not given) | - | -22 | - | - | - | - | -
CCn1c2ccccc2c2cc(NC(C)=O)ccc21 | . | . | - | - | - | . | .
COc1ccc(NC(=O)Nc2ccc3c(c2)C(=O)N([C@H](C)CO)C[C@H](C)[C@@H](CN(C)Cc2ccc(C(F)(F)F)cc2)OCCCC[C@H](C)O3)cc1 | - | - | - | - | - | . | .
COc1ccc(/C=C/c2nc3ccccc3n2Cc2ccccc2OC)cc1 | - | -26 | . | . | . | - | -
CCCNC(=O)N1CC2(CN(Cc3nccs3)C2)c2c([nH]c3cc(OC)ccc23)[C@@H]1CO | - | - | . | . | . | . | .
Cc1ccccc1-c1nc(CS(=O)(=O)CC(=O)N2CCCCC2)c(C)o1 | - | -19 | - | - | - | - | -
CC(NC(=O)CSc1ncccn1)c1ccc2c(c1)OCO2 (stereo not given) | - | - | - | - | - | . | .
Cc1cc(C(=O)Nc2ccc(Cl)cc2)c(C)n1Cc1cccs1 | - | -30 | . | . | . | - | -
CCCNC(=O)C[C@@H]1CC[C@@H]2[C@@H](COc3ccc(NC(=O)C4CCOCC4)cc3C(=O)N2C)O1 | - | - | - | - | - | . | .
SMILES | RAD52 inh | rRNA inh HTS | Cneo AK release | RAD54 branch | PglD DTNB | AID977621 | AID977628
Cc1ccc(-n2nc(C)c3c(C)c(CCC(=O)O)c(C)nc32)cc1C | - | -26 | - | - | - | - | .
Cc1ccc(-c2ccc([C@@H]3[C@H](CO)N4C(=O)CN(C(=O)Nc5ccc(F)cc5)C[C@@H]34)cc2)cc1 | - | - | . | . | . | . | .
COc1cc(OC)cc(C(=O)Nc2ccc(S(=O)(=O)Nc3cnc4ccccc4n3)cc2)c1 | - | -44 | - | - | - | - | .
O=C(Nc1cccc2c1CCCC2)c1ccco1 | - | -21 | . | . | . | - | -
C[C@H](CO)N1C[C@H](C)[C@@H](CN(C)S(=O)(=O)c2ccc(F)cc2)Oc2cc(C3=CCCCC3)ccc2S1(=O)=O | - | - | - | - | - | . | .
CC(C)CC#Cc1ccc([C@@H]2[C@@H](CO)N3C(=O)CN(C(=O)Cc4ccccc4)C[C@@H]23)cc1 | - | -38 | . | . | . | - | ?
COCC(=O)Nc1ccc2c(c1)OC[C@H](C)N(C(=O)C1CCCC1)C[C@@H](C)[C@@H](OC)CN(C)C2=O | . | - | - | - | - | . | .
CC(C)[C@H](NC(=O)c1ccc([N+](=O)[O-])cc1Cl)C(=O)N1CCN(C/C=C/c2ccccc2)CC1 | - | -21 | . | . | . | . | ?
COCC(=O)N1C[C@H](C)[C@H](OC)CN(C)C(=O)c2ccc(NC(=O)c3ccc(F)cc3)cc2OC[C@@H]1C | - | - | - | - | - | . | .
CCS(=O)(=O)N1CC2(CN(C(=O)CN3CCOCC3)[C@@H](CO)c3c2c2ccc(OC)cc2n3C)C1 | - | - | . | . | . | . | .
CCc1ccc(CN(C)CC(=O)Nc2ccccc2[N+](=O)[O-])cc1 | . | . | . | - | - | . | .
O=C(C[C@H]1C[C@@H]2c3cc(NC(=O)NC4CCCC4)ccc3O[C@@H]2[C@@H](CO)O1)NCc1ccccc1 | - | - | - | - | - | . | .
COc1ccc(-n2cc(CNCc3cccnc3)c(-c3cccc(F)c3)n2)cc1 | - | - | - | - | - | . | .
Cc1ccccc1OCc1nc2ccccc2n1C | - | -27 | - | - | - | . | -
CCc1cc(CN2CCOCC2)c(NC(=O)c2ccccc2)s1 | - | -17 | . | . | . | - | -
CC(C)[C@H]1COCc2cn(nn2)CCCCC(=O)N1 | . | - | . | . | . | . | .
CCOC(=O)c1sc(Nc2cccc(Cl)c2)nc1C | - | -23 | - | - | - | - | -
C[C@H](CO)N1C[C@H](C)[C@@H](CN(C)Cc2ccc(-c3ccccc3)cc2)Oc2ccc(NC(=O)CCN3CCOCC3)cc2CC1=O | - | - | . | . | . | . | .
